Results as given in ChEMBL document CHEMBL2010760, “New insights into the structure-cytotoxicity relationship of spirostan saponins and related glycosides” (Bioorg Med Chem, 2012).
The source made the active and inactive calls. The rule behind the calls is not given here.

Assays:
[1] = tested on: HL-60; assay: Cytotoxicity against human HL60 cells assessed as cell viability after 72 hrs by MTT assay; format: functional, cell-based; conditions: HL-60, 72 h
In short: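 HL-60 myeloid leukemia cells in RPMI 1640 with 10% heat-inactivated FBS, penicillin/streptomycin, 37 °C, 5% CO2. Exponentially growing cells (1 × 10⁴/well) exposed to 0.3–100 µM glycoside (100 mM DMSO stocks) for 72 h. MTT read at 570 nm. Survival taken as percent of control absorbance. IC50 from concentration–response curves fitted per experiment (DeLean equation). Triplicate determinations.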

[2] = tested on: HL-60; assay: Induction of apoptosis in human HL60 cells assessed as increase in hypodiploid cells at sub-G1 fraction at 10 uM after 24 hrs by propidium iodide based flow cytometry relative to control; format: functional
In short: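 HL-60 cells incubated with 10 µM glycoside for 24 h, labelled with propidium iodide and analysed by flow cytometry. Hypodiploid (sub-G1) fraction compared with control cells.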

[3] = tested on: HL-60; assay: Induction of apoptosis in human HL60 cells assessed as caspase 9 activation measuring cleavage of tetrapeptide LEHD-pNA at 1 to 10 uM after 24 hrs; format: functional, cell-based
In short: (§1)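 HL-60 cells treated with increasing glycoside concentrations and harvested at 24 h. Lysates assayed colorimetrically with DEVD-pNA (caspase-3/7), IETD-pNA (caspase-8) and LEHD-pNA (caspase-9). Activity expressed as fold increase over control, mean ± SE. Two independent experiments, each in duplicate.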

[4] = tested on: HL-60; assay: Induction of apoptosis in human HL60 cells assessed as caspase 3/7 activation measuring cleavage of tetrapeptide DEVD-pNA at 1 to 10 uM after 24 hrs; format: functional, cell-based; in short: as §1
[5] = tested on: HL-60; assay: Induction of apoptosis in human HL60 cells assessed as fragmented chromatin at 10 uM after 24 hrs by Hoechst 33258 staining method; format: functional, cell-based
In short: (§2)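 Nuclear chromatin condensation and fragmentation in HL-60 cells scored by fluorescent microscopy after Hoechst 33258 staining. Treated cells compared with control cells.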

[6] = tested on: HL-60; assay: Growth inhibition in human HL60 cells at 10 uM after 24 hrs by phase contrast microscopy; format: functional, cell-based
In short: (§3)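 HL-60 cells cultured in RPMI 1640/10% FBS at 37 °C, 5% CO2. Treated with 10 µM glycoside for 24 h. Representative fields examined by inverted phase contrast microscopy for morphology and growth.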

[7] = tested on: HL-60; assay: Induction of apoptosis in human HL60 cells assessed as condensed chromatin at 10 uM after 24 hrs by Hoechst 33258 staining method; format: functional, cell-based; in short: as §2
[8] = tested on: HL-60; assay: Induction of apoptosis in human HL60 cells assessed as caspase 8 activation measuring cleavage of tetrapeptide IETD-pNA at 1 to 10 uM after 24 hrs; format: functional, cell-based; in short: as §1
[9] = tested on: HL-60; assay: Induction of apoptosis in human HL60 cells assessed as morphological changes at 10 uM after 24 hrs by phase contrast microscopy; format: functional, cell-based; in short: as §3

SMILES	IC50 [1] [µM]	other results
C[C@@H]1CC[C@@]2(OC1)O[C@H]1C[C@H]3[C@@H]4CC=C5C[C@@H](O[C@@H]6O[C@H](CO)[C@@H](O[C@@H]7O[C@@H](C)[C@H](O)[C@@H](O)[C@H]7O)[C@H](O)[C@H]6O[C@@H]6O[C@@H](C)[C@H](O)[C@@H](O)[C@H]6O)CC[C@]5(C)[C@H]4CC[C@]3(C)[C@H]1[C@@H]2C [DIOSCIN]	3.8	
C[C@@H]1CC[C@@]2(OC1)O[C@H]1C[C@H]3[C@@H]4CC(=O)[C@@]5(O)C[C@@H](O[C@@H]6O[C@H](CO[C@@H]7O[C@@H](C)[C@H](O)[C@@H](O)[C@H]7O)[C@@H](O[C@@H]7O[C@@H](C)[C@H](O)[C@@H](O)[C@H]7O)[C@H](O)[C@H]6O)CC[C@]5(C)[C@H]4CC[C@]3(C)[C@H]1[C@@H]2C	> 100	
C[C@@H]1CC[C@@]2(OC1)O[C@H]1C[C@H]3[C@@H]4CC(=O)[C@@]5(O)C[C@@H](O[C@@H]6O[C@H](CO)[C@@H](O)[C@H](O)[C@H]6O)CC[C@]5(C)[C@H]4CC[C@]3(C)[C@H]1[C@@H]2C	> 100	
C[C@@H]1CC[C@@]2(OC1)O[C@H]1C[C@H]3[C@@H]4CC(=O)[C@@]5(O)C[C@@H](O[C@@H]6O[C@H](COC(=O)C(C)(C)C)[C@@H](O)[C@H](OC(=O)C(C)(C)C)[C@H]6O)CC[C@]5(C)[C@H]4CC[C@]3(C)[C@H]1[C@@H]2C	2.1	fold change (FC) [2]: 7; Activity [3]: Active; Activity [4]: Active; Activity [5]: Active; growth inhibition (GI) [6]: Active; Activity [7]: Active; Activity [8]: Active; Activity [9]: Active
C[C@@H]1CC[C@@]2(OC1)O[C@H]1C[C@H]3[C@@H]4CC(=O)[C@@]5(O)C[C@@H](O[C@@H]6O[C@H](CO)[C@@H](O[C@@H]7O[C@@H](C)[C@H](O)[C@@H](O)[C@H]7O)[C@H](O)[C@H]6O[C@@H]6O[C@@H](C)[C@H](O)[C@@H](O)[C@H]6O)CC[C@]5(C)[C@H]4CC[C@]3(C)[C@H]1[C@@H]2C	> 100	
C[C@@H]1CC[C@@]2(OC1)O[C@H]1C[C@H]3[C@@H]4CC(=O)[C@@]5(O)C[C@@H](O[C@@H]6O[C@H](CO)[C@@H](O)[C@H](O)[C@H]6O[C@@H]6O[C@@H](C)[C@H](O)[C@@H](O)[C@H]6O)CC[C@]5(C)[C@H]4CC[C@]3(C)[C@H]1[C@@H]2C	86.7	
C[C@@H]1CC[C@@]2(OC1)O[C@H]1C[C@H]3[C@@H]4CC(=O)[C@@]5(O)C[C@@H](O[C@@H]6O[C@@H]7CO[C@@H](c8ccccc8)O[C@H]7[C@H](OC(=O)C(C)(C)C)[C@H]6O)CC[C@]5(C)[C@H]4CC[C@]3(C)[C@H]1[C@@H]2C	3.3	
C[C@@H]1CC[C@@]2(OC1)O[C@H]1C[C@H]3[C@@H]4CC[C@H]5C[C@@H](O[C@@H]6O[C@H](CO)[C@@H](O)[C@H](O)[C@H]6O)CC[C@]5(C)[C@H]4CC(=O)[C@]3(C)[C@H]1[C@@H]2C	> 100	
C[C@@H]1CC[C@@]2(OC1)O[C@H]1C[C@H]3[C@@H]4CC[C@H]5C[C@@H](O[C@@H]6O[C@H](CO)[C@@H](O[C@@H]7O[C@@H](C)[C@H](O)[C@@H](O)[C@H]7O)[C@H](O)[C@H]6O[C@@H]6O[C@@H](C)[C@H](O)[C@@H](O)[C@H]6O)CC[C@]5(C)[C@H]4CC(=O)[C@]3(C)[C@H]1[C@@H]2C	4.3	
C[C@@H]1CC[C@@]2(OC1)O[C@H]1C[C@H]3[C@@H]4CC[C@H]5C[C@@H](O[C@@H]6O[C@H](CO)[C@@H](O)[C@H](O)[C@H]6O[C@@H]6O[C@@H](C)[C@H](O)[C@@H](O)[C@H]6O)CC[C@]5(C)[C@H]4CC(=O)[C@]3(C)[C@H]1[C@@H]2C	> 100	
C[C@@H]1CC[C@@]2(OC1)O[C@H]1C[C@H]3[C@@H]4CC[C@H]5C[C@@H](O[C@@H]6O[C@H](COC(=O)C(C)(C)C)[C@@H](O)[C@H](OC(=O)C(C)(C)C)[C@H]6O)CC[C@]5(C)[C@H]4CC(=O)[C@]3(C)[C@H]1[C@@H]2C	12	
C[C@@H]1CC[C@@]2(OC1)O[C@H]1C[C@H]3[C@@H]4CC[C@H]5C[C@@H](O[C@@H]6O[C@@H]7CO[C@@H](c8ccccc8)O[C@H]7[C@H](OC(=O)C(C)(C)C)[C@H]6O)CC[C@]5(C)[C@H]4CC(=O)[C@]3(C)[C@H]1[C@@H]2C	45	
C[C@@H]1CC[C@@]2(OC1)O[C@H]1C[C@H]3[C@@H]4CC[C@H]5C[C@@H](O[C@@H]6O[C@H](CO[C@@H]7O[C@@H](C)[C@H](O)[C@@H](O)[C@H]7O)[C@@H](O[C@@H]7O[C@@H](C)[C@H](O)[C@@H](O)[C@H]7O)[C@H](O)[C@H]6O)CC[C@]5(C)[C@H]4CC(=O)[C@]3(C)[C@H]1[C@@H]2C	> 100	
